Measurements published in ChEMBL document CHEMBL3525906, “A comprehensive assessment of repaglinide metabolic pathways: impact of choice of in vitro system and relative enzyme contribution to in vitro clearance” (Drug Metab Dispos, 2012).

Columns and labels:
Homo sapiens [1] = organism: Homo sapiens; assay: Drug metabolism in human patient assessed as fold change in metabolite M2/M1 AUC ratio at 0.25 mg co-treated with telithromycin relative to telithromycin non-treated patient; assay type: ADME, organism-based; details: in vivo
Homo sapiens [2] = organism: Homo sapiens; assay: Ratio of AUC in human patient at 0.25 mg to AUC in human patient at 0.25 mg co-treated with itraconazole; assay type: ADME, organism-based; details: in vivo
Homo sapiens [3] = organism: Homo sapiens; assay: Drug metabolism in human patient assessed as fold change in metabolite M2/M4 AUC ratio at 0.25 mg co-treated with gemfibrozil on various time intervals relative to gemfibrozil non-treated patient; assay type: ADME, organism-based; details: in vivo
[4] = Drug metabolism in human hepatocytes assessed as 2-despiperidyl-2-(5-carboxypentylamine) repaglinide formation by LC-MS/MS method; assay type: ADME, cell-based, Hepatocyte
Homo sapiens [5] = organism: Homo sapiens; assay: Drug metabolism in human patient assessed as fold change in metabolite M2/M4 AUC ratio at 0.25 mg co-treated with montelukast relative to montelukast non-treated patient; assay type: ADME, organism-based; details: in vivo
Hepatocyte [6] = assay: Drug metabolism in human hepatocytes assessed as glucuronide formation measured per 10^6 cells at 0.5 to 150 uM by LC-MS/MS method; assay type: ADME, cell-based
Liver microsome [7] = assay: Drug metabolism in human liver microsomes assessed as 2-despiperidyl-2-(5-carboxypentylamine) repaglinide formation measured per mg of protein at 0.5 to 150 uM by LC-MS/MS method; assay type: ADME
Liver microsome [8] = assay: Unbound intrinsic clearance in human liver microsomes assessed as 3'-hydroxy repaglinide formation measured per mg of protein at 0.5 to 150 uM by LC-MS/MS method; assay type: ADME
Procedure, shortened: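 Pooled HLM, 0.3 mg/ml, in 0.1 M phosphate pH 7.4 with 10 mM MgCl2 and NADPH regenerating system. Repaglinide at 8 levels, 0.5-150 μM; 37°C, 10 min. Metabolites by LC-MS/MS against authentic standards; fu_inc 0.85. Duplicates on three occasions.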

Hepatocyte [9] = assay: Drug metabolism in human hepatocytes assessed as 3'-hydroxy repaglinide formation measured per 10^6 cells at 0.5 to 150 uM by LC-MS/MS method; assay type: ADME, cell-based
Cytochrome P450 3A4 = Cytochrome P450 3A4 (Homo sapiens, UniProt P08684); assay: Fraction metabolism via CYP3A4 in human hepatocytes; assay type: ADME, cell-based, Hepatocyte
Sequence of Cytochrome P450 3A4 (P08684 whole entry): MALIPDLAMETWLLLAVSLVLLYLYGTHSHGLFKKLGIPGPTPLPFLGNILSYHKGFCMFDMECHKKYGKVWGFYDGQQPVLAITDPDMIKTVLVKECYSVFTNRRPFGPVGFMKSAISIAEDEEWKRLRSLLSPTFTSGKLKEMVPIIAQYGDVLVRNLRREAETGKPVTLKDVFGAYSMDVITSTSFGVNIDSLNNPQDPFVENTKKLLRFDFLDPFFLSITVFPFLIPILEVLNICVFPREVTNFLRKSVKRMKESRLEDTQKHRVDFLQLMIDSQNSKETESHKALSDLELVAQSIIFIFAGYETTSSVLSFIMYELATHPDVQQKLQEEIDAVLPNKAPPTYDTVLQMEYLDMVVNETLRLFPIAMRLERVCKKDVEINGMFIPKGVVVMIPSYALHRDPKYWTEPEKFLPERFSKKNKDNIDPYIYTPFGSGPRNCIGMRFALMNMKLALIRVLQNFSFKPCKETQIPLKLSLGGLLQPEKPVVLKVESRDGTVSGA

Homo sapiens [10] = organism: Homo sapiens; assay: Ratio of AUC in human patient at 0.25 mg to AUC in human patient at 0.25 mg co-treated with gemfibrozil and itraconazole; assay type: ADME, organism-based; details: in vivo
Homo sapiens [11] = organism: Homo sapiens; assay: Ratio of AUC in variable SLCO1B1 genotype human patient at 0.25 mg to AUC in variable SLCO1B1 genotype human patient at 0.25 mg co-treated with gemfibrozil; assay type: ADME, organism-based; details: in vivo
Hepatocyte [12] = assay: Drug metabolism in human hepatocytes assessed as 2-despiperidyl-2-amino repaglinide formation measured per 10^6 cells at 0.5 to 150 uM by LC-MS/MS method; assay type: ADME, cell-based

fold change (FC) (Homo sapiens [1]): 3.9 | Ratio (Homo sapiens [2]): 1.4 | fold change (FC) (Homo sapiens [3]): 0.94 | Km [4]: 28 µM | fold change (FC) (Homo sapiens [5]): 0.98 | Vmax (Hepatocyte [6]): 5.7 pmol/min/10^6cells | Vmax (Liver microsome [7]): 28 pmol/min/mg | CL free (Liver microsome [8]): 18 µL/min/mg | Vmax (Hepatocyte [9]): 28 pmol/min/10^6cells | Fm (Cytochrome P450 3A4): 0.41 | Ratio (Homo sapiens [10]): 19 | Ratio (Homo sapiens [11]): 7.3 | Vmax (Hepatocyte [12]): 23 pmol/min/10^6cells
Structure (SMILES): CCOc1cc(CC(=O)N[C@@H](CC(C)C)c2ccccc2N2CCCCC2)ccc1C(=O)O [REPAGLINIDE]
